In ChEMBL document CHEMBL1144225, “Synthesis and anticonvulsant activities of N-benzyl (2R)-2-acetamido-3-oxysubstituted propionamide derivatives” (Bioorg Med Chem, 2008):

Columns and labels:
Mus musculus [1] = assay: Anticonvulsant activity in ip dosed albino mouse by MES seizure test; type: functional
How it was run: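 Mice dosed intraperitoneally and challenged by maximal electroshock (MES). Dose-effect data taken at the time of peak effect, given in hours.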

Mus musculus [2] = species on record: Mus musculus; assay: Protective index, ratio of TD50 for albino mouse by rotarod test to ED50 for albino mouse by MES seizure test; type: functional
How it was run: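 Protective index calculated as TD50/ED50. TD50 is from the mouse rotorod test and ED50 from the MES test, both after intraperitoneal dosing at the time of peak effect.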

[3] = Neurotoxicity in ip dosed albino mouse by rotarod test; type: toxicity, organism-based; conditions: in vivo
How it was run: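 Mice dosed intraperitoneally and tested on the rotorod for neurologic toxicity. Dose-effect data taken at the time of peak effect, given in hours.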

Structure (SMILES): CC(=O)N[C@H](COC(C)C)C(=O)NCc1ccccc1
- ED50 (Mus musculus [1]): 23 mg/kg
- Ratio TD50/ED50 (Mus musculus [2]): 3.3
- TD50 [3]: 77 mg/kg

Structure (SMILES): CCOC[C@@H](NC(C)=O)C(=O)NCc1ccccc1
- ED50 (Mus musculus [1]): 7.9 mg/kg
- Ratio TD50/ED50 (Mus musculus [2]): 5.6
- TD50 [3]: 44 mg/kg

Structure (SMILES): COCCOCCOC[C@@H](NC(C)=O)C(=O)NCc1ccccc1
- ED50 (Mus musculus [1]): > 300 mg/kg
- TD50 [3]: > 300 mg/kg

Structure (SMILES): CC(=O)N[C@H](COC(C)(C)C)C(=O)NCc1ccccc1
- ED50 (Mus musculus [1]): 30 mg/kg
- TD50 [3]: 100 mg/kg

Structure (SMILES): CC(=O)N[C@H](COc1ccccc1)C(=O)NCc1ccccc1
- ED50 (Mus musculus [1]): 100 mg/kg
- TD50 [3]: 30 mg/kg

Structure (SMILES): CCC1(c2ccccc2)C(=O)NC(=O)NC1=O [PHENOBARBITAL]
- ED50 (Mus musculus [1]): 22 mg/kg

Structure (SMILES): CCCC(CCC)C(=O)[O-].[Na+] [VALPROATE SODIUM]
- ED50 (Mus musculus [1]): 270 mg/kg
